From PubChem BioAssay
FGF22 binding: binders of human FGF22 protein, primary screen, FGF22 synaptogenesis inhibitor project, biophysical, thermal shift, single point | 340,000 compounds, 1.5% hits | recombinant FGF22 thermal shift, SYPRO orange fluorescence; percent of sucrose octasulfate shift, DMSO zero | Fibroblast growth factor 22 (Homo sapiens), Q9HCT0 | AID 651658, 2012 | activity (Tm shift, normalised), % at 9.99 µM;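 active = mean Tm shift, scaled 0 neutral to 100 positive control, at about 1.3% or above, every replicate too, limit read from the data; inconclusive = no clear call, values can overlap the other calls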
Target sequence (Q9HCT0 whole entry, looked up): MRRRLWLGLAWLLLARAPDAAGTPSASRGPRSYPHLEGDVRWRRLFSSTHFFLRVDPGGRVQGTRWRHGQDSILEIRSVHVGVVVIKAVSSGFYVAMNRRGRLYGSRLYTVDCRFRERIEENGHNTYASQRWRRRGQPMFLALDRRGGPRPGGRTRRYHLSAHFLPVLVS
FN deposition inh: inhibitors of fibronectin matrix deposition, primary screen, AH1F cells, Alexa488-fibronectin fluorescence, plate reader; AH1F fibroblasts, overnight; inhibition, % at 12.6 µM; 350,000 compounds, 0.086% hits; AID 743247, 2014;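 active = mean inhibition across replicates of 30% or more, regardless of how many single replicates reach that level; inconclusive = mean under 30% yet at least half of replicates reach 30%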;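 also: positive control wells lacked labelled fibronectin entirely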
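Test system: AH1F fibroblast monolayer depositing Alexa488-labelled fibronectin into matrix. Input: 10000 cells per well. Technique: fluorescence, ex 485 nm, em 525 nm. Buffer or medium: DMEM plus 2% serum, read in PBS. Timing: 1 h cell adhesion before compound, then overnight fibronectin incubation. Compound: single dose, pinned. Read-out basis: inhibition from reduced deposited-fibronectin fluorescence.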
SIRT5 block: SIRT5 desuccinylase inhibitors, primary screen, biochemical, fluorescence imaging, single point, set 5 | Purified SirT5, succinyl-peptide AMC, trypsin-coupled fluorescence | inhibition, % at 15 µM | 330,000 compounds, 1.1% hits | AID 652115, 2013; in the data active = inhibition above about 15%; inconclusive = no clear call, values can overlap the other calls
Target sequence (Q9NXA8 whole entry, looked up): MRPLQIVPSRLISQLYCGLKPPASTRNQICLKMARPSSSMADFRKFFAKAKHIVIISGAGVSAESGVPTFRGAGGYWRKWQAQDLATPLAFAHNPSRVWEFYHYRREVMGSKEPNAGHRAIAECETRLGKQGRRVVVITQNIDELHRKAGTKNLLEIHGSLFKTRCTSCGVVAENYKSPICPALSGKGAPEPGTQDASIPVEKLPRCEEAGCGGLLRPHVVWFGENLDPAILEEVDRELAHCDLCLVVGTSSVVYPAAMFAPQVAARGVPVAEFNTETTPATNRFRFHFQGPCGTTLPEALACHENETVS
DENV2 CPE rescue: inhibitors of DENV2 cytopathic effect, primary screen, cell-based, plate reader, single concentration; DENV2-infected cells, cytopathic effect rescue; AID 651640, 2012; CPE inhibition, % at 9.99 µM; 350,000 compounds, 1.7% hits; in the data active = CPE inhibition above about 20%, passing the limit was not always enough; inconclusive = no clear call, values can overlap the other calls; tested in BHK-21 cells;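 also: 0% = median of neutral control wells and 100% = median of positive control wells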
ARNT-TACC3 inh: disruptors of ARNT/TACC3 protein interaction, primary screen, biochemical, AlphaScreen, single concentration; 390,000 compounds, 0.66% hits; AlphaScreen His-ARNT PAS-B/GST-TACC3 binding, luminescence; TACC3 fragment carries E629A point mutation; AID 623870, 2012; inhibition, % at 9.99 µM;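 active = mean inhibition of replicates at least 50% and at least half of replicates each reaching 50%; inconclusive = half or more replicates reach 50% but mean below 50%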;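 also: 0% = complete ARNT plus TACC3 wells and 100% = ARNT alone without TACC3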
Xi reactivation: activators of inactive X chromosome reactivation, primary screen, imaging, XiGFP fibroblasts, GFP high-content imaging, set 2; XiGFP mouse fibroblasts, % GFP-positive cells imaging, 3 d; cells co-treated with 5-aza-dC sensitizer; scaled so ellipticine positive control = 100%; activation, % at 7.58 µM; 360,000 compounds, 0.055% hits; AID 743238, 2013;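 active = mean normalized replicate activation at least 10% and every replicate at or above 10%; inconclusive = only one of the two criteria met; inactive = mean below 10% and not all replicates reach 10%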;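 also: 0% = median of on-plate neutral control wells and 100% = ellipticine 6 µM median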
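System: SV40-immortalized XiGFP fibroblast cells, line 68-5-11 / Incubation: 3-day compound exposure, then 15 min fixation at room temperature / Compound: single concentration per compound, delivered by pin transfer / Buffer or medium: DMEM plus 5-aza-dC sensitizer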
Starred values were filed as active, the others as inactive; ? = inconclusive; nt = no result given; + = active, no number; ! = a repeat was not active. This is a sample that favours compounds with a hit; in the whole collection about 3.8% have one here.

SMILES	FGF22 binding	FN deposition inh	SIRT5 block	DENV2 CPE rescue	ARNT-TACC3 inh	Xi reactivation
COc1ccc(Cc2noc(CN3CCN(c4ccc(Cl)cn4)CC3)n2)cc1OC	0	0	-4	17	-2	0
CCN(CC)C(=O)CSc1nc2c(c(-c3cccnc3)c1C#N)CCCC2	43*	12	3	-1	-1	1
C/C(=N\S(=O)(=O)c1ccc(C)cc1)NC(=S)Nc1ccccc1	44*	10	-3	-4	-6	0
O=c1oc2ccccc2cc1-c1cn2ccccc2n1	0	-4	-2	3	-8	0
N#C/C(=C\c1ccc(N2CCCCC2)o1)C(=O)Nc1cccc(Br)c1	nt	-304	nt	nt	-7	94*
CN(C)CCCNC(=O)[C@H]1[C@H](CO)[C@H]2Cn3c(ccc(-c4cccc(F)c4)c3=O)[C@H]2N1C	0	nt	-5	2	nt	0
O=C1N[C@H](Cc2ccccc2)COCc2cn(nn2)CC[C@@H]1Cc1cccc(Cl)c1	nt	-10	nt	nt	nt	0
C[C@H](CO)N1C[C@H](C)[C@@H](CN(C)S(=O)(=O)c2ccccc2)Oc2ccc(NC(=O)Nc3ccc(F)cc3)cc2C1=O	0	nt	3	?	-4	0
CO[C@H]1CN(C)C(=O)c2cc(NC(C)=O)ccc2OC[C@@H](C)N(Cc2cccnc2)C[C@@H]1C	nt	2	nt	nt	-7	0
CC(=O)NC1C(=O)N=C(SCC(=O)Nc2ccc(C(F)(F)F)cc2Cl)NC1=O (centres undefined)	44*	5	-1	2	-14	0
Cc1ccc(-n2c(SCC(=O)N3CCOCC3)nc(O)cc2=O)cc1	0	nt	2	69*	nt	0
CCOC(=O)Cn1cnc2sc3c(c2c1=O)CCC3	nt	nt	nt	nt	-5	nt
Cc1cccc(NC(=O)CN2CCN(C(=O)c3cc(C4CC4)nn3-c3ccccc3)CC2)c1C	0	-6	3	62*	nt	0
CO[C@H](CN(C)C(=O)c1cnccn1)[C@@H](C)CN([C@H](C)CO)S(=O)(=O)c1ccc(C)cc1	0	3	-6	2	1	0
CCOC(=O)Cc1nnc(NC(=O)c2ccccc2OCC)s1	nt	nt	nt	nt	-8	nt
COc1ccc(NC(=O)N2C[C@@H](O)COC[C@@H]3O[C@H](CC(=O)NC4Cc5ccccc5C4)CC[C@H]32)cc1	0	0	-3	100*	3	0
C[C@H](O)C#Cc1ccc([C@H]2[C@@H](CO)N3CCCCN(CC4CC4)C[C@H]23)cc1	-1	-6	-3	23*	nt	0
C=CCSc1nnc(-c2cc3c(-c4ccccc4)nn(C)c3s2)n1C	nt	nt	nt	nt	48*	nt
Cc1ccsc1/C=N/NC(=S)NCc1ccccc1	0	-27	2	6	6	0
COc1cccc(CN(C)C(=O)c2ccc(S(=O)(=O)Nc3cccc(C)c3C)cc2)c1OC	0	-5	17*	0	nt	0
CCOC(=O)N1CCN(C(=O)CCS(=O)(=O)c2cc3c(cc2Cl)NC(=O)CO3)CC1	0	-24	nt	24*	nt	1
CC1CC(C)(C)NC(=S)O1 (centres undefined)	43*!	1	-1	-2	-6	0
O=C(c1ccccc1)N1[C@H](CO)[C@@H](c2ccccc2)C12CN(Cc1nccs1)C2	0	-1	0	27*	nt	0
CNc1cncc(-c2cccc(C(C)=O)c2)n1	0	16	1	31*	nt	0
O=C(Nc1cccc(Cl)c1)N[C@@H]1CC[C@@H](CCNC(=O)C2CCCC2)O[C@H]1CO	0	3	5	-9	-1	0
SMILES	FGF22 binding	FN deposition inh	SIRT5 block	DENV2 CPE rescue	ARNT-TACC3 inh	Xi reactivation
O=C(N/N=C/c1cccnc1)c1ccccc1Cl	0	1	-3	12	-7	0
COc1ccc2c3c(n(C)c2c1)[C@H](CO)N(C)CC31CN(CC2CC2)C1	nt	-4	-4	9	nt	0
COc1ccccc1S(=O)(=O)N[C@H]1C=C[C@@H](CC(=O)NCc2cc(F)cc(F)c2)O[C@H]1CO	0	nt	-3	?	0	0
CN(C)C(=O)c1cccc(-c2ccc3c(c2)[C@@H]2[C@@H](CCN2C(=O)Cc2ccccc2)[C@H](CO)N3)c1	0	-3	2	9	3	0
CC1CCC/C(=C\Nc2ccc(C(=O)O)c(O)c2)C1=O (centres undefined)	0	-2	29*	-3	-19	0
O=C(c1cccc(F)c1)N1CCCC(C(=O)N2CCCCC2)C1 (centres undefined)	0	-4	22*	0	-3	0
COc1ccc(CNC(=O)C[C@@H]2CC[C@H]3[C@@H](COc4ccc(NC(=O)C5CC5)cc4C(=O)N3C)O2)cc1	0	-6	0	?	+	0
COc1ccccc1-c1cnc2c(c1)C(=O)N([C@@H](C)CO)C[C@@H](C)[C@@H](CN(C)CC1CCOCC1)O2	0	nt	1	0	24	-1
Cc1ccc(S(=O)(=O)N(C)C[C@H]2OCCCC[C@H](C)Oc3ccc(NS(=O)(=O)c4ccccc4)cc3C(=O)N([C@H](C)CO)C[C@H]2C)cc1	0	nt	27*	3	-6	0
CCn1cc(CN2CCc3c([nH]c4ccccc34)C2c2cccc(OC)c2OC)c(C)n1 (centres undefined)	44*	nt	8	6	4	0
CC1C(=O)NN=C1C(=O)N/N=C\c1ccc(O)cc1O (centres undefined)	nt	-6	6	-4	79*	0
O=C(NCCCN1CCOCC1)C(=O)N/N=C/c1ccccc1O	0	7	3	14	69*	0
CC(C)NC(=O)N1[C@H](CO)[C@@H](c2ccccc2)[C@H]1CN(C)C(=O)c1ccncc1	nt	-19	nt	-3	-3	0
C[C@H](CO)N1C[C@H](C)[C@H](CN(C)C(=O)Nc2ccc(C(F)(F)F)cc2)Oc2ccc(NC(=O)NC3CCCCC3)cc2C1=O	0	nt	-1	-4	18	0
Cc1cc(O)c(C(C)C)cc1NC(=O)c1ccccc1Cl	0	3	nt	28*	5	0
